Drawing on ChEMBL document CHEMBL4316637, “Highly Modified Lanostane Triterpenes from Fruiting Bodies of the Basidiomycete Tomophagus sp” (J Nat Prod, 2019), this text covers IC50 and MIC for 4 compounds.

Converted amounts (≈) assume the structure as drawn.

One test relates to Vero. Put plainly: Cytotoxicity against African green monkey Vero cells by GFP based microplate assay. In kind it is cell-based. The note with it: Chlorocebus sabaeus. Summed up: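 Vero cells (nonmalignant African green monkey kidney […]) tested with a green fluorescent protein microplate assay.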
Another test relates to Plasmodium falciparum. Put plainly: Antimalarial activity against Plasmodium falciparum K1 infected in human type A+ erythrocytes incubated for 24 hrs followed by [G-3H]-hypoxanthine incorporation and measured after 18 hrs by liquid scintillation counting method. The class given is functional, organism-based. In outline: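 P. falciparum K1 (multidrug-resistant strain), tested in duplicate with the microculture radioisotope technique; IC50 derived.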

Test [1] has as its system Mycobacterium tuberculosis. Description: Antitubercular activity against Mycobacterium tuberculosis H37Ra by GFP based microplate assay. In kind it is functional. In outline: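 Whole-cell assay on M. tuberculosis H37Ra growth, read by green fluorescent protein signal in microplates; activity given as MIC in μg/mL.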

As for `CC(=O)OC(C)(C)[C@@H]1CC=C2C(=CC[C@]3(C)[C@@H]([C@H](C)[C@H]4OC(=O)C(C)=C[C@@H]4O)CC[C@@]23C)[C@@]12CCC(=O)OC2`, the IC50 (usually the concentration at which inhibition is half-maximal) is above 92 µM with Vero and above 18 µM in the test with Plasmodium falciparum. Besides, in test [1], the minimum inhibitory concentration (MIC) (usually the lowest concentration found to suppress growth) is above 50 µg/mL.
With `CC(=O)OC(C)(C)[C@@H]1CC=C2C(=CC[C@]3(C)[C@@H]([C@H](C)[C@@H]4CC=C(C)C(=O)O4)CC[C@@]23C)[C@@]12CCC(=O)OC2`, the values for the IC50 with Vero and with Plasmodium falciparum were 38 µM and 7.7 µM, respectively. This compound also showed an MIC in test [1] of 50 µg/mL (≈ 95.3 µM).
Taken in the same sequence, the figures for `CC1=CC[C@@H]([C@@H](C)[C@H]2CC[C@@]3(C)[C@@]45CC[C@@H](C(C)(C)O4)[C@]4(CCC(=O)OC4)C5=CC[C@]23C)OC1=O` were 98 µM, above 21 µM and above 50 µg/mL.
For `CC1=CC[C@@H]([C@@H](C)[C@H]2CC[C@@]3(C)C4=CC[C@H]5C(C)(C)OC[C@@]5(CCC(=O)O)C4=CC[C@]23C)OC1=O` the same measures were above 104 µM, 5.1 µM and above 50 µg/mL.
